Source: publication PMC3114641 (ACS medicinal chemistry letters, 2011)
Read-outs that look alike come from different tables or passages of the source. Blank lines part the entries; values can stand above or below the molecule they belong to.

Assays:
[1] = target: T1, chicken riboflavin binding protein (RfBP) (Gallus gallus, UniProt P02752); assay: Isothermal titration calorimetry; settings: ITC; for KD: KD = 1/KA
T1 sequence (P02752 18-238): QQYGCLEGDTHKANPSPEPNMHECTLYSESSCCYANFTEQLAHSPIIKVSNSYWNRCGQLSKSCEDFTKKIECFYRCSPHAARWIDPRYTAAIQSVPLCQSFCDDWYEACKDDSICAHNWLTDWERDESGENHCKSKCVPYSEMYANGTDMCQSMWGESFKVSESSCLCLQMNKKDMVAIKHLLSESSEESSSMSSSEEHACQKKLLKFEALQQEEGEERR

RfBP [2] = target: T2, RfBP (Gallus gallus, UniProt P02752); assay: SPR solution competition: inhibition of RfBP adsorption to RF; assay type: binding, chicken
T2 sequence (P02752 18-238): T1 sequence (P02752 18-238)

RfBP [3] = settings: fluorescence quenching, cited from earlier work
RfBP [4] = target: T2, RfBP; assay: SPR direct binding of RfBP to ligand 1 immobilized on CM5 sensor chip; set-up: species or system chicken
Procedure, shortened: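 Chicken RfBP was injected at 33.0 to 3.70 μM in HBS-EP buffer (pH 7.4) over a CM5 chip with an immobilized riboflavin-linker conjugate. Sensorgrams were fitted globally to a 1:1 Langmuir model to give kon and koff, and KD was derived from these kinetics. KD was also obtained by Scatchard analysis of bound RfBP against RfBP concentration.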

[5] = PBS pH 7.4, 25°C, calculated estimate
[6] = PBS pH 7.4, 25°C, calculated estimate (Table 2)
[7] = 0.1M NaAc pH 4.0, 25°C, calculated estimate
[8] = 0.1M Phosphate pH 7.4, 25°C, calculated estimate
[9] = 0.1M Tris pH 9.0, 25°C, calculated estimate

- binding affinity towards the RfBP [1]: no binding affinity
- KD ([1]; PBS pH 7.4, 25°C): No Binding Observed
Compound: CN(C)CCCN1c2ccccc2Sc2ccc(Cl)cc21 [Chlorpromazine, chlorpromazine]

- n (binding stoichiometry) ([1]; PBS pH 7.4, 25°C): 1.08 ±0.07
- ΔH ([1]; PBS pH 7.4, 25°C): -11.5 ± 1.72 kcal/mol
- ΔG [1, 5]: -9.85 kcal/mol
- ΔS [1, 6]: −0.02 kJ mol^−1 K^−1
Compound: Cc1cc2nc3c(=O)[nH]c(=O)nc-3n(C)c2cc1C [Lumiflavin, lumiflavin]

- binding affinity towards the RfBP [1]: no binding affinity
- KD ([1]; PBS pH 7.4, 25°C): No Binding Observed
Compound: OCCN1CCN(CCCN2c3ccccc3Sc3ccc(Cl)cc32)CC1 [Perphenazine, perphenazine]

- inhibitory activity, fold more potent than N(3) derivative 1 (RfBP [2]; SPR Ki comparison): approximately 7 fold
- n (binding stoichiometry) ([1]; 0.1M NaAc pH 4.0, 25°C): 0.70±0.04
- ΔH ([1]; 0.1M NaAc pH 4.0, 25°C): -24.07 ± 2.49 kcal/mol
- ΔG [1, 7]: -9.99 kcal/mol
- ΔS [1, 7]: -0.0478 kcal/mol
- n (binding stoichiometry) ([1]; 0.1M Phosphate pH 7.4, 25°C): 0.81±0.03
- ΔH ([1]; 0.1M Phosphate pH 7.4, 25°C): -19.6 ± 1.36 kcal/mol
- ΔG [1, 8]: -11.1 kcal/mol
- ΔS [1, 8]: -0.0287 kcal/mol
- n (binding stoichiometry) ([1]; 0.1M Tris pH 9.0, 25°C): 0.82±0.03
- ΔH ([1]; 0.1M Tris pH 9.0, 25°C): -23.7 ± 2.15 kcal/mol
- ΔG [1, 9]: -10.2 kcal/mol
- ΔS [1, 9]: -0.0454 kcal/mol
- n (binding stoichiometry) ([1]; PBS pH 7.4, 25°C): 0.78±0.02
- ΔH ([1]; PBS pH 7.4, 25°C): -21.8 ± 1.36 kcal/mol
- ΔG [1, 5]: -11.4 kcal/mol
- ΔS ([1]; PBS pH 7.4, 25°C, calculated estimate (Table 1)): -0.0359 kcal/mol
- ΔS [1, 6]: −0.15 kJ mol^−1 K^−1
Compound: Cc1cc2nc3c(=O)[nH]c(=O)nc-3n(C[C@H](O)[C@H](O)[C@H](O)CO)c2cc1C [RF, riboflavin]
- Kd (RfBP [3]; 0.01M phosphate buffer): 1.3 nM
- Kd (RfBP [3]; 0.1 M phosphate buffer): 2 nM

- inhibition of RfBP adsorption to the surface (RfBP [2]; RfBP 11.1 µM, ligand concentrations above ~500 µM): approximately 90%
- Kd (RfBP [4]): 14500 nM
- koff (RfBP [4]): 0.00149 s⁻¹
- kon (RfBP [4]): 103 M⁻¹ s⁻¹
Compound: Cc1cc2nc3c(=O)n(CC(=O)NCCCN)c(=O)nc-3n(C[C@H](O)[C@H](O)[C@H](O)CO)c2cc1C [compound 1]
